Test [1] addresses T1, 5-hydroxytryptamine receptor 7 (Homo sapiens, UniProt P34969). As to the kind of experiment: Displacement of [3H]5-HT from human 5-HT7 receptor expressed in HEK293 cells at 10^-7 mol/L after 30 mins by microbeta counting analysis. The class given is cell-based. In general terms: In a radioligand displacement assay an active substance lowers the binding of a labelled ligand.

Test [2] addresses 5-hydroxytryptamine receptor 1D (Rattus norvegicus) (UniProt P28565). As to the kind of experiment: Binding affinity to rat recombinant 5-HT1D receptor expressed in CHO cells at 1 uM by radioligand displacement assay relative to control. Type of test: cell-based.
Test [3] addresses 5-hydroxytryptamine receptor 2A (Homo sapiens) (UniProt P28223). As to the kind of experiment: Binding affinity to human recombinant 5-HT2A receptor expressed in HEK293 cells at 1 uM by radioligand displacement assay relative to control. Type of test: cell-based.
Test [4] concerns the target T1, 5-hydroxytryptamine receptor 7. Put plainly: Antagonist activity at human 5-HT7 receptor expressed in CHO cells assessed as residual 5-HT-stimulated cAMP accumulation at 1 uM relative to control.
Test [5] deals with 5-hydroxytryptamine receptor 4 (Homo sapiens) (UniProt Q13639). As to the kind of experiment: Binding affinity to human recombinant 5-HT4E receptor expressed in CHO cells at 1 uM after 30 mins by radioligand displacement assay relative to control. The class given is cell-based.
Chain of 5-hydroxytryptamine receptor 4 (Homo sapiens) (Q13639 whole entry): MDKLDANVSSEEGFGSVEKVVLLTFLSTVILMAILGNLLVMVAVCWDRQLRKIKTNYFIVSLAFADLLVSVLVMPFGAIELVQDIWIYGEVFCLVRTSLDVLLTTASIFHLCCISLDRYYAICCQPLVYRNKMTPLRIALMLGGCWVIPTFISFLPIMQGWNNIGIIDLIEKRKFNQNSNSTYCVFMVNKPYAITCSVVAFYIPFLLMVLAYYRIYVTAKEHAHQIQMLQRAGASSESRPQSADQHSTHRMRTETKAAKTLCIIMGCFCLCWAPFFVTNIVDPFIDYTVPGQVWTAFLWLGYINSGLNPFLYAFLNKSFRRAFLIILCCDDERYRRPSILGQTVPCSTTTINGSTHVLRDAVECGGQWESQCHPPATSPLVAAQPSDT
Test [6] has as its target T1, 5-hydroxytryptamine receptor 7. Put plainly: Binding affinity to human recombinant 5-HT7 receptor expressed in CHO cells after 30 mins by radioligand displacement assay. Type of test: cell-based. Summed up:
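Membranes from receptor-expressing cells harvested at 80% confluence, homogenised and pelleted at 48,000 × g for 90 min, then protein-quantified by Bradford. Competition with 5 nmol/L [3H]5-HT and test compound for 30 min at 25 °C in 50 mM Tris-HCl pH 7.4 containing pargyline, 4 mmol/L CaCl2 and 0.05% ascorbic acid. Non-specific binding measured with excess cold 5-HT; bound radioligand separated by filtration. Ki derived from IC50 by Cheng-Prusoff; mean of four determinations in duplicate.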

For test [7] the target is unchanged. Put plainly: Displacement of [3H]5-HT from human 5-HT7 receptor expressed in HEK293 cells after 30 mins by microbeta counting analysis. The class given is cell-based.
The target in test [8] is 5-hydroxytryptamine receptor 2B (Homo sapiens) (UniProt P41595). As to the kind of experiment: Binding affinity to human recombinant 5-HT2B receptor expressed in CHO cells at 1 uM by radioligand displacement assay relative to control. The class given is cell-based.
Chain of 5-hydroxytryptamine receptor 2B (Homo sapiens) (P41595 whole entry): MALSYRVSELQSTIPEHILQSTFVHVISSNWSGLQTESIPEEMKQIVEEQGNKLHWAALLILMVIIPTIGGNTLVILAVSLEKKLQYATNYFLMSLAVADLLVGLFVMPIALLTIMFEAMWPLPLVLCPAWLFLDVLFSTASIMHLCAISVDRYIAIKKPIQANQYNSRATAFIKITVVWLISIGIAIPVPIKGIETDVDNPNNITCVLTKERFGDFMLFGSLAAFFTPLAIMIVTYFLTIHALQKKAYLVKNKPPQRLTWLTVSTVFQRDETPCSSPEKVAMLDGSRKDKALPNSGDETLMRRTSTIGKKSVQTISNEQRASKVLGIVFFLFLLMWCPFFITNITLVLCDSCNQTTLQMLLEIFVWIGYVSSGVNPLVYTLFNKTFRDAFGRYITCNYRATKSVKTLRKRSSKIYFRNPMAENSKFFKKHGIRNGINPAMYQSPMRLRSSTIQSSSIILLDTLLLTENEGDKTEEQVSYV
For test [9], the target named is T2, 5-hydroxytryptamine receptor 2C (Homo sapiens) (UniProt P28335).
T2 sequence (whole entry): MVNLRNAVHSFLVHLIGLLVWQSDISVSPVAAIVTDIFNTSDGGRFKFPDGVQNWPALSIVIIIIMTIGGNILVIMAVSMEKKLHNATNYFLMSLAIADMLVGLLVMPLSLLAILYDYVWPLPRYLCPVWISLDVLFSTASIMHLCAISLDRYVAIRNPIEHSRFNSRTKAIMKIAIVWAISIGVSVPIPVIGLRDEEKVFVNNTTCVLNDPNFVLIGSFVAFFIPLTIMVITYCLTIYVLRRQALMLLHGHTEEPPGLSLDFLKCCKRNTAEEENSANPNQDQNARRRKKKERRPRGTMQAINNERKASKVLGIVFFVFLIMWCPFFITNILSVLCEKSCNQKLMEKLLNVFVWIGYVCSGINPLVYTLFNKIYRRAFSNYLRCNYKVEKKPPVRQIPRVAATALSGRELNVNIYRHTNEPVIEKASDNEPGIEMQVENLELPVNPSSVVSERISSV
As to the kind of experiment: Binding affinity to human recombinant 5-HT2C receptor expressed in HEK293 cells at 1 uM after 30 mins by radioligand displacement assay relative to control. The class given is cell-based.

Test [10] deals with 5-hydroxytryptamine receptor 6 (Homo sapiens) (UniProt P50406). Put plainly: Binding affinity to human recombinant 5-HT6 receptor expressed in CHO cells at 1 uM after 30 mins by radioligand displacement assay relative to control. Type of test: cell-based.
Chain of 5-hydroxytryptamine receptor 6 (Homo sapiens) (P50406 whole entry): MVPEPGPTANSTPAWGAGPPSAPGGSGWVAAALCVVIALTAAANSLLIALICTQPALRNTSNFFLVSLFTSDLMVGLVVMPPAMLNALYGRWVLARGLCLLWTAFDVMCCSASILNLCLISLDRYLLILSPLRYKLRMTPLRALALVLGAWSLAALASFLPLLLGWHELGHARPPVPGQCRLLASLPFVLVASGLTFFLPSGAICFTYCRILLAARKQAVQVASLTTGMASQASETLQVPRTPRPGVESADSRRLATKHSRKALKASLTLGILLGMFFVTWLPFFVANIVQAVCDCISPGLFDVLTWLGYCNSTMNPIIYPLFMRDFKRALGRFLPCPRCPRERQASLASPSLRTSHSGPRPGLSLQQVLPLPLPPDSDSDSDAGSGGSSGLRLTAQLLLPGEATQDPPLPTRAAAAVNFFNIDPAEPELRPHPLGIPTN
Test [11] deals with 5-hydroxytryptamine receptor 1B (Homo sapiens) (UniProt P28222). Put plainly: Binding affinity to recombinant human 5-HT1B receptor expressed in CHO cells at 1 uM by radioligand displacement assay relative to control. Type of test: cell-based.
Chain of 5-hydroxytryptamine receptor 1B (Homo sapiens) (P28222 whole entry): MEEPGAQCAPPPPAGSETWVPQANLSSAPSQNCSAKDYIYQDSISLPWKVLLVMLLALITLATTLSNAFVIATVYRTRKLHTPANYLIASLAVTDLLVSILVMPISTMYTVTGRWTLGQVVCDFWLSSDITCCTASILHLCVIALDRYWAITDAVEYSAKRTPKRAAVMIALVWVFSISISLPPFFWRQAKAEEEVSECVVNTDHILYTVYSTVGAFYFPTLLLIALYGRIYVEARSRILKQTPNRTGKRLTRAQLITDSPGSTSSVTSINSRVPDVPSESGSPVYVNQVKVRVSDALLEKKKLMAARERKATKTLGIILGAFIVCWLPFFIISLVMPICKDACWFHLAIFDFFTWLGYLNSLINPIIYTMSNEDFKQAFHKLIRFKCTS
For test [12], the target named is T3, 5-hydroxytryptamine receptor 1A (Homo sapiens) (UniProt P08908).
T3 sequence (whole entry): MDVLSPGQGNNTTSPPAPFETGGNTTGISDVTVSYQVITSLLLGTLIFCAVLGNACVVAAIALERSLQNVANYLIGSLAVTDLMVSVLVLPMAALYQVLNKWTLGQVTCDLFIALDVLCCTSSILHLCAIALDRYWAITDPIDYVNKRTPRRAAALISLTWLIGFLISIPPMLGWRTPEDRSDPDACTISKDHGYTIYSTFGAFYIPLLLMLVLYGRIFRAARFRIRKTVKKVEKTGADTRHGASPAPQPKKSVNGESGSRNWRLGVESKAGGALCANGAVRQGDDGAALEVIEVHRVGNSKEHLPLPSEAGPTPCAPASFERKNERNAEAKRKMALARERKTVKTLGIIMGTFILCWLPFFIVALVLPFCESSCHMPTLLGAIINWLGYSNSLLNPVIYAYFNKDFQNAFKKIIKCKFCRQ
Put plainly: Displacement of [3H]-8-OH-DPAT from human recombinant 5-HT1A receptor expressed in HEK293 cells at 1 uM by scintillation counting analysis relative to control. Type of test: cell-based.

The target of test [13] is T4, 5-hydroxytryptamine receptor 3A (Homo sapiens) (UniProt P46098).
T4 sequence (whole entry): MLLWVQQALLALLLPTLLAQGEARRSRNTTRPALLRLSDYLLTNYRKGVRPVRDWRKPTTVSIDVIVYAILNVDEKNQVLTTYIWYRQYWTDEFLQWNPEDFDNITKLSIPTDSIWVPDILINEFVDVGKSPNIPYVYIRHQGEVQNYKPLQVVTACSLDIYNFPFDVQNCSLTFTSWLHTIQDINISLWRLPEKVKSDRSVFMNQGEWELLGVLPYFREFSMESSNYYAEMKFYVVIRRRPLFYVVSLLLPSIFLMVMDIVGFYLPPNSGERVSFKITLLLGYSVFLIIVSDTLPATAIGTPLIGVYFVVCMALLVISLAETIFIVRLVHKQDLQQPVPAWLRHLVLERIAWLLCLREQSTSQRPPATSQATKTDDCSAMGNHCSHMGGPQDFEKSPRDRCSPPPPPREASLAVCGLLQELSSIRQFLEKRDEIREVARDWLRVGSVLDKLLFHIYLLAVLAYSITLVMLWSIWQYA
As to the kind of experiment: Binding affinity to human 5-HT3 receptor at 1 uM by radioligand displacement assay relative to control.

Test [14] addresses 5-hydroxytryptamine receptor 5A (Homo sapiens) (UniProt P47898). Put plainly: Displacement of [3H]LSD from human recombinant 5-HT5A receptor expressed in HEK293 cells at 1 uM after 120 mins by scintillation counting analysis relative to control. The class given is cell-based.
Test [15] concerns the target T1, 5-hydroxytryptamine receptor 7. Put plainly: Agonist activity at human 5-HT7 receptor expressed in CHO cells assessed as stimulation of cAMP accumulation up to 10^-5 M. Type of test: functional, cell-based. (In general: Changes in cAMP serve as a functional read-out for many G protein-coupled receptors.)
The target is the same in test [16]. Put plainly: Antagonist activity at human 5-HT7 receptor expressed in CHO cells assessed as inhibition of 5-HT-stimulated cAMP accumulation by Cheng-Prusoff method. Type of test: functional, cell-based.
Test [17] has the same target. As to the kind of experiment: Antagonist activity at human 5-HT7 receptor expressed in CHO cells assessed as inhibition of 5-HT-stimulated cAMP accumulation. Type of test: functional, cell-based.
Test [18] has the same target. Put plainly: Displacement of [3H]5-HT from human 5-HT7 receptor expressed in HEK293 cells at 10^-5 mol/L after 30 mins by microbeta counting analysis. Type of test: cell-based. Summed up:
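Membranes incubated 30 min at 25 °C with 5 nmol/L [3H]5-HT in 50 mM Tris-HCl pH 7.4 containing pargyline, CaCl2 and ascorbic acid, with the test compound at a single fixed concentration. Non-specific binding with 100 µM cold 5-HT; separation by filtration; result reported as % displacement.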

The source made the active and inactive calls. No cut-off for these calls is given here.

T1 sequence (P34969 whole entry): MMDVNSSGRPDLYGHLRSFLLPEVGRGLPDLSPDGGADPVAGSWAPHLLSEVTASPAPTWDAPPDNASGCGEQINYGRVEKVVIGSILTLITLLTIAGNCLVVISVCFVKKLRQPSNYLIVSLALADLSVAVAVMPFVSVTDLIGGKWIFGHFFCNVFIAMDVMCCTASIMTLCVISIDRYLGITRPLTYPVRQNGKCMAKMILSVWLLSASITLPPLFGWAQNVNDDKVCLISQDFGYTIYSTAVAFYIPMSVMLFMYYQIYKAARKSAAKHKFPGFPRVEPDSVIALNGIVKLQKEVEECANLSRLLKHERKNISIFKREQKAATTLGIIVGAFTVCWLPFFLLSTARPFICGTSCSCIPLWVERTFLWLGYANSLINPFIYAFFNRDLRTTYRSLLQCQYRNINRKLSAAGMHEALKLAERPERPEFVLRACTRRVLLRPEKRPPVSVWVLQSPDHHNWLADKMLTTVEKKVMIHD
Chain of 5-hydroxytryptamine receptor 2A (Homo sapiens) (P28223 whole entry): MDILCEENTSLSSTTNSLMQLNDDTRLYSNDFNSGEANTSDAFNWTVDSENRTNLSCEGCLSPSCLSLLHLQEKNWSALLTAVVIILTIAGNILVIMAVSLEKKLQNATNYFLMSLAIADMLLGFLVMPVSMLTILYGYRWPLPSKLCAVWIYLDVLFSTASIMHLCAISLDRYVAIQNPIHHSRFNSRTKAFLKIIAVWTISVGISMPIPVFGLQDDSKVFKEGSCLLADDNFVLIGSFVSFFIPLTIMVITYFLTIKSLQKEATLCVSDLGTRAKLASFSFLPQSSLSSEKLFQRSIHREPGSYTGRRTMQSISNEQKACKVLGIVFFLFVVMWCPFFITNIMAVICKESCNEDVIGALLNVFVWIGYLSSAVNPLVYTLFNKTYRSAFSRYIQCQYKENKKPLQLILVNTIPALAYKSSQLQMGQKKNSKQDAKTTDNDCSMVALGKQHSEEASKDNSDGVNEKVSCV
Chain of 5-hydroxytryptamine receptor 1D (Rattus norvegicus) (P28565 whole entry): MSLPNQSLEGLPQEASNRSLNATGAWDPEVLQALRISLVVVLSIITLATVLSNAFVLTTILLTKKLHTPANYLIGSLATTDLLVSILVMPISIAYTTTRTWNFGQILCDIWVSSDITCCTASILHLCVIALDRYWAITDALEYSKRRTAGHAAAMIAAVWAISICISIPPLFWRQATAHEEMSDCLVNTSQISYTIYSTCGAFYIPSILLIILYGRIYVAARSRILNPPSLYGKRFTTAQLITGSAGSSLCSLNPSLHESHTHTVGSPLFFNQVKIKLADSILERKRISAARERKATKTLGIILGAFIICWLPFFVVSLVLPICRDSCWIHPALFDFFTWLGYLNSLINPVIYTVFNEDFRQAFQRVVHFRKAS
Chain of 5-hydroxytryptamine receptor 5A (Homo sapiens) (P47898 whole entry): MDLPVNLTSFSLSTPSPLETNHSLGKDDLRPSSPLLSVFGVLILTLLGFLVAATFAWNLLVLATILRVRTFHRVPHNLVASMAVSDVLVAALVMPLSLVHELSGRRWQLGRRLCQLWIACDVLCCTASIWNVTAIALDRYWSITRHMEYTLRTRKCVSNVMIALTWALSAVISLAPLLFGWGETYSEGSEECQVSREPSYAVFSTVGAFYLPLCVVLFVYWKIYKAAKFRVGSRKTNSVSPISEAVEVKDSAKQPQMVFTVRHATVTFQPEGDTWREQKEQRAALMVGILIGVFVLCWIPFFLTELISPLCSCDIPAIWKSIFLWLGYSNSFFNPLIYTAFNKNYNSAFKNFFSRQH

Usually inhibition stands for the relative decrease from the control value, in per cent. Consider `Oc1ccc2[nH]cc(CCN3CCN(C4CCCC4)CC3)c2c1`, for which, in [1], the inhibition worked out at 1%.
As a reminder, the Ki is the equilibrium dissociation constant of an inhibitor or competing ligand from its target. Turning to `CN(CCCN1CCN(c2ccccc2)CC1)c1cccc(O)c1`, the inhibition in test [2] is 18%; in test [3], 79%; in test [5], -5%; in test [8], 75%; in test [9], 42%; in [10], 21%. In addition, the inhibition in test [11] worked out at 9%; in [12], 101%; in [13], 5%; in [14], 49%. Besides, the % serotonin response in [4] was determined as 49%. Moreover, the Ki in test [6] and in [7] was 20 nM in each case.
By Kb is commonly meant the affinity of an antagonist, worked out from how it opposes an agonist. The term IC50 denotes the point on the concentration scale where inhibition reaches its midpoint. In the case of `CN(CCCCN1CCN(c2ccccc2)CC1)c1cccc(O)c1`, the result in test [15] was inactive. Moreover, the % serotonin response in [4] was 39%. Further, the Ki in test [7] came out at 30 nM. For the same molecule, the antagonist equilibrium constant (Kb) in test [16] was found to be 57 nM. In addition, in test [17], the IC50 is 540 nM.
Turning to `CCCCN1CCN(CCc2c[nH]c3ccc(O)cc23)CC1`, in [1], the inhibition is -9%.
`Oc1ccc2[nH]cc(CCN3CCN(c4ccccc4)CC3)c2c1`: the inhibition came to 60% in [2]; 97% in test [3]; 17% in test [5]; 98% in test [8]; 66% in test [9]; 18% in test [10]. The inhibition in [11] worked out at 11%; in [12], 95%; in test [13], 1%; in test [14], 56%. For the same molecule, the inhibition constant Ki in test [6] and in test [7] was 63.1 nM throughout.
On to `Oc1ccc2[nH]cc(CCN3CCN(c4ccc(-c5ccccc5)cc4)CC3)c2c1`, for which the inhibition in [18] was found to be 32%; in test [1], 10%.
Regarding `CN1C[C@@H](NS(=O)(=O)N(C)C)C[C@@H]2c3cccc4c3c(cn4C)C[C@H]21`, the Kb in [16] was found to be 16 nM.

The values are drawn from ChEMBL document CHEMBL3259775, “Towards the development of 5-HT₇ ligands combining serotonin-like and arylpiperazine moieties” (Eur J Med Chem, 2014).
